Assay results taken from ChEMBL document CHEMBL5705905, “Pharmacological targeting of kinases MST1 and MST2 augments tissue repair and regeneration” (Sci Transl Med, 2016).
Active and inactive are the calls of the source. No cut-off for these calls is given here.

Columns and labels:
[1] = biological target: Ephrin type-B receptor 2 (Homo sapiens) (UniProt P29323); assay: Inhibition of EPHB2 (unknown origin) assessed as remaining activity at 1 uM by Kinome scan method relative to control
[2] = biological target: Homeodomain-interacting protein kinase 4 (Homo sapiens) (UniProt Q8NE63); assay: Inhibition of HIPK4 (unknown origin) assessed as remaining activity at 1 uM by Kinome scan method relative to control
[3] = biological target: Casein kinase II subunit alpha' (Homo sapiens) (UniProt P19784); assay: Inhibition of CSNK2A2 (unknown origin) assessed as remaining activity at 1 uM by Kinome scan method relative to control
In short: (§1)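 Active-site-dependent competition-binding profiling (KINOMEscan) at 1 μM against a 468-kinase panel; compound supplied from a 10 mM DMSO stock. Read-out is ctrl% = (test signal − positive control signal)/(negative control signal − positive control signal) × 100. DMSO is the negative control (100%) and a control compound the positive control (0%). Lower ctrl% means tighter binding.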

[4] = biological target: Serine/threonine-protein kinase TAO2 (Homo sapiens, UniProt Q9UL54); assay: Binding affinity to TAOK2 (unknown origin) assessed as dissociation constant
HepG2 [5] = assay: Induction of apoptosis in human HepG2 cells assessed as late apoptosis cells at 3 uM by annexinV staining (Rvb =0.84 %); assay type: functional
HepG2 [6] = assay: Induction of apoptosis in human HepG2 cells overexpressing MST2 assessed as early apoptosis cells at 3 uM by annexinV staining (Rvb =13.6 %); assay type: functional
[7] = biological target: Phosphatidylinositol 3-kinase catalytic subunit type 3 (Homo sapiens) (UniProt Q8NEB9); assay: Inhibition of VPS34 (unknown origin) assessed as remaining activity at 1 uM by Kinome scan method relative to control
[8] = biological target: Serine/threonine-protein kinase STK11 (Homo sapiens) (UniProt Q15831); assay: Inhibition of LKB1 (unknown origin) assessed as remaining activity at 1 uM by Kinome scan method relative to control
[9] = biological target: BDNF/NT-3 growth factors receptor (Homo sapiens) (UniProt Q16620); assay: Inhibition of TRKB (unknown origin) assessed as remaining activity at 1 uM by Kinome scan method relative to control
Mus musculus [10] = assay: Protection against APAP induced liver injury in mouse assessed as continual expansion of centrilobular necrotic lesions at 1 mg/kg, ip administered at 1.5 hrs by H&E staining; assay type: functional, organism-based
[11] = biological target: Cyclin-dependent kinase 19 (Homo sapiens) (UniProt Q9BWU1); assay: Inhibition of CDK11 (unknown origin) assessed as remaining activity at 1 uM by Kinome scan method relative to control
In short: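 KINOMEscan active-site-dependent competition-binding panel of 468 kinases, compound at 1 μM from a DMSO stock. Result reported as ctrl% = (test signal − positive control signal)/(negative control signal − positive control signal) × 100. The negative control is DMSO (100%) and the positive control is a control compound (0%). Lower ctrl% means tighter binding.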

[12] = biological target: Protein-tyrosine kinase 6 (Homo sapiens) (UniProt Q13882); assay: Inhibition of BRK (unknown origin) assessed as remaining activity at 1 uM by Kinome scan method relative to control
In short: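 Active-site-dependent competition-binding (KINOMEscan) panel of 468 kinases, test compound at 1 μM (from a 10 mM DMSO stock). Read-out is ctrl% = (test signal − positive control signal)/(negative control signal − positive control signal) × 100. DMSO is the negative control (100%) and a control compound is the positive control (0%). Lower ctrl% means tighter binding.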

[13] = biological target: Uncharacterized serine/threonine-protein kinase SBK3 (Homo sapiens) (UniProt P0C264); assay: Inhibition of SgK110 (unknown origin) assessed as remaining activity at 1 uM by Kinome scan method relative to control
[14] = biological target: Calcium/calmodulin-dependent protein kinase type 1G (Homo sapiens) (UniProt Q96NX5); assay: Inhibition of CAMK1G (unknown origin) assessed as remaining activity at 1 uM by Kinome scan method relative to control; in short: as §1
[15] = biological target: Cyclin-G-associated kinase (Homo sapiens) (UniProt O14976); assay: Inhibition of GAK (unknown origin) assessed as remaining activity at 1 uM by Kinome scan method relative to control
[16] = biological target: Cyclin-dependent kinase 13 (Homo sapiens) (UniProt Q14004); assay: Inhibition of CDC2L5 (unknown origin) assessed as remaining activity at 1 uM by Kinome scan method relative to control; in short: as §1
[17] = biological target: LIM domain kinase 1 (Homo sapiens) (UniProt P53667); assay: Inhibition of LIMK1 (unknown origin) assessed as remaining activity at 1 uM by Kinome scan method relative to control
Mus musculus [18] = assay: In vivo inhibition of MST1/2 in mouse assessed as YAP phosphorylation level at 1 mg/kg, ip administration and measured after between 1.5 to 6 hrs by immunoblot analysis; assay type: functional, organism-based; conditions: time 1.5-6 hrs
In short: (§2)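 Wild-type mice received 1 mg/kg intraperitoneally, with vehicle of 0.1% citric acid aqueous solution containing 20% Kolliphor HS 15. Livers were harvested over 0–12 h and lysates immunoblotted for p-MOB1 and p-YAP, normalized to control. Means ± SD, n = 3.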

Mus musculus [19] = assay: In vivo inhibition of MST1/2 in mouse assessed as MOB1 phosphorylation level at 1 mg/kg, ip administration and measured after between 1.5 to 6 hrs by immunoblot analysis; assay type: functional, organism-based; conditions: time 1.5-6 hrs; in short: as §2
[20] = biological target: Serine/threonine-protein kinase Sgk3 (Homo sapiens) (UniProt Q96BR1); assay: Inhibition of SGK3 (unknown origin) assessed as remaining activity at 1 uM by Kinome scan method relative to control
[21] = biological target: Fibroblast growth factor receptor 1 (Homo sapiens) (UniProt P11362); assay: Inhibition of FGFR1 (unknown origin) assessed as remaining activity at 1 uM by Kinome scan method relative to control
[22] = biological target: Non-receptor tyrosine-protein kinase TNK1 (Homo sapiens) (UniProt Q13470); assay: Inhibition of TNK1 (unknown origin) assessed as remaining activity at 1 uM by Kinome scan method relative to control
[23] = biological target: Casein kinase I isoform gamma-2 (Homo sapiens) (UniProt P78368); assay: Inhibition of CSNK1G2 (unknown origin) assessed as remaining activity at 1 uM by Kinome scan method relative to control; in short: as §1
[24] = biological target: Serine/threonine-protein kinase Nek5 (Homo sapiens) (UniProt Q6P3R8); assay: Inhibition of NEK5 (unknown origin) assessed as remaining activity at 1 uM by Kinome scan method relative to control
[25] = biological target: Serine/threonine-protein kinase OSR1 (Homo sapiens) (UniProt O95747); assay: Inhibition of OSR1 (unknown origin) assessed as remaining activity at 1 uM by Kinome scan method relative to control
[26] = biological target: STE20-like serine/threonine-protein kinase (Homo sapiens) (UniProt Q9H2G2); assay: Inhibition of SLK (unknown origin) assessed as remaining activity at 1 uM by Kinome scan method relative to control
RAW264.7 = assay: Inhibition of MST1/2 (unknown origin) in mouse RAW264.7 cells assessed as H2O2 stimulated MOB1 phosphorylation level at 1 to 3 uM by immunoblot analysis; assay type: cell-based; conditions: dose 1-3 µM

Sequence of Cyclin-G-associated kinase (Homo sapiens) (O14976 whole entry): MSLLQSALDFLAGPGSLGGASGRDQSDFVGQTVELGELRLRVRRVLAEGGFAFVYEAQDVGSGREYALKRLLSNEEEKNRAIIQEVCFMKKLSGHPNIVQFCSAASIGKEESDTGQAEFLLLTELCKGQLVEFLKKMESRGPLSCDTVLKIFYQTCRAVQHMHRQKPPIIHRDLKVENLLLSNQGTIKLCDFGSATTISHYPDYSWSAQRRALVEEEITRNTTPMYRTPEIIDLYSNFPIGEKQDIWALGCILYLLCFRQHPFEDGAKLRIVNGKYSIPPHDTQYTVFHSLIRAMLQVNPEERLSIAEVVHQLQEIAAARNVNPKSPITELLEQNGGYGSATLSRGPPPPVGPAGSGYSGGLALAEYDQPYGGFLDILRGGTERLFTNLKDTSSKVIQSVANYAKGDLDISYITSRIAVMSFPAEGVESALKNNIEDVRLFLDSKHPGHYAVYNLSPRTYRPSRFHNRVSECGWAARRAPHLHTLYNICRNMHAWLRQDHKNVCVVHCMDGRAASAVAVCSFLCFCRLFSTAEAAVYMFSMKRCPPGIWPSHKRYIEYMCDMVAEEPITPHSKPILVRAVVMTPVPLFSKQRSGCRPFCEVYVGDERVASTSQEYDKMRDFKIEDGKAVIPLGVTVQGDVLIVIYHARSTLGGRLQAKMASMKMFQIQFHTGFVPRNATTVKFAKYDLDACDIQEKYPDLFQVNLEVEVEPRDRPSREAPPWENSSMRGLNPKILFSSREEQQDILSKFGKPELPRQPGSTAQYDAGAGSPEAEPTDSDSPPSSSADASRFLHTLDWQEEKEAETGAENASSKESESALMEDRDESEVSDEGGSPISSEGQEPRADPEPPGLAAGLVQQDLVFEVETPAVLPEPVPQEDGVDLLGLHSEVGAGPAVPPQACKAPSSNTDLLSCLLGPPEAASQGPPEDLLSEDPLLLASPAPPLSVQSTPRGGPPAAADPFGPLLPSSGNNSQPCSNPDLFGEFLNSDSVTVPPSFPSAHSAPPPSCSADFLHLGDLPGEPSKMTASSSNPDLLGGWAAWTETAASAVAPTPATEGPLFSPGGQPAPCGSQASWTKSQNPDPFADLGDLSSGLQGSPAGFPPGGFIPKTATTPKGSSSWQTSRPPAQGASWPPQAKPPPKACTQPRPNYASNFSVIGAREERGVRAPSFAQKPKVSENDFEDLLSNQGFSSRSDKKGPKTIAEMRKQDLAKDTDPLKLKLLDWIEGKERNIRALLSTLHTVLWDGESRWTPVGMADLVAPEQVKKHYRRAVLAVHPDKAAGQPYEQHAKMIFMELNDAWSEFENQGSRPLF
Sequence of Casein kinase I isoform gamma-2 (Homo sapiens) (P78368 whole entry, looked up, canonical isoform): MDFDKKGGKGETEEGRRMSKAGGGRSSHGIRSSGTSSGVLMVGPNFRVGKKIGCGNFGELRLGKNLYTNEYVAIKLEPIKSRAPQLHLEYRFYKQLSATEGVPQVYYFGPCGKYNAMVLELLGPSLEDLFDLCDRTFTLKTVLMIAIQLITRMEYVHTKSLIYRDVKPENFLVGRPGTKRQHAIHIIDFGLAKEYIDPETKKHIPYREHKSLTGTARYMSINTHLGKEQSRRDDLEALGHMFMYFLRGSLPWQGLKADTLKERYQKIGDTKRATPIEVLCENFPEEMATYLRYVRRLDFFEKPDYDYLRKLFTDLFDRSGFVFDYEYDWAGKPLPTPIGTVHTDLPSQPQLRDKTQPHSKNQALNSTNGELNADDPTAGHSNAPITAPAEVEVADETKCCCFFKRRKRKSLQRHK
Sequence of LIM domain kinase 1 (Homo sapiens) (P53667 whole entry, looked up, the tested form may be a part): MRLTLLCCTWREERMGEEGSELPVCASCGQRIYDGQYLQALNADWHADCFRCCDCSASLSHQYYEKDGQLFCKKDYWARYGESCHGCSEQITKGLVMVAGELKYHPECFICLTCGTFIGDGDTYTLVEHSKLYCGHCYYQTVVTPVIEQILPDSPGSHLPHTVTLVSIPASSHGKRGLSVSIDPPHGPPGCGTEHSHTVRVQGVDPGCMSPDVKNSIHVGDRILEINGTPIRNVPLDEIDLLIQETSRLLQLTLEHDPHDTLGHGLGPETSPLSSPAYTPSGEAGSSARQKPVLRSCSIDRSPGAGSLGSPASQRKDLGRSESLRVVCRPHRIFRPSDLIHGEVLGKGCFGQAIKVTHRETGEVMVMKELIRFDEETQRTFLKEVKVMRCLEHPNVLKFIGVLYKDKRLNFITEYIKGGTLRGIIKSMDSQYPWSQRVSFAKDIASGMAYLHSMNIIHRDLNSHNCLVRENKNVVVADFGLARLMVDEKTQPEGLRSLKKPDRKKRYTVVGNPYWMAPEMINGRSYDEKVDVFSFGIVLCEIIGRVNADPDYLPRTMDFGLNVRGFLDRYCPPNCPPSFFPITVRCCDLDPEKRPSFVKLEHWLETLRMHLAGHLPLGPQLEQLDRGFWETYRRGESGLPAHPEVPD
Sequence of Fibroblast growth factor receptor 1 (Homo sapiens) (P11362 22-822 limits assumed): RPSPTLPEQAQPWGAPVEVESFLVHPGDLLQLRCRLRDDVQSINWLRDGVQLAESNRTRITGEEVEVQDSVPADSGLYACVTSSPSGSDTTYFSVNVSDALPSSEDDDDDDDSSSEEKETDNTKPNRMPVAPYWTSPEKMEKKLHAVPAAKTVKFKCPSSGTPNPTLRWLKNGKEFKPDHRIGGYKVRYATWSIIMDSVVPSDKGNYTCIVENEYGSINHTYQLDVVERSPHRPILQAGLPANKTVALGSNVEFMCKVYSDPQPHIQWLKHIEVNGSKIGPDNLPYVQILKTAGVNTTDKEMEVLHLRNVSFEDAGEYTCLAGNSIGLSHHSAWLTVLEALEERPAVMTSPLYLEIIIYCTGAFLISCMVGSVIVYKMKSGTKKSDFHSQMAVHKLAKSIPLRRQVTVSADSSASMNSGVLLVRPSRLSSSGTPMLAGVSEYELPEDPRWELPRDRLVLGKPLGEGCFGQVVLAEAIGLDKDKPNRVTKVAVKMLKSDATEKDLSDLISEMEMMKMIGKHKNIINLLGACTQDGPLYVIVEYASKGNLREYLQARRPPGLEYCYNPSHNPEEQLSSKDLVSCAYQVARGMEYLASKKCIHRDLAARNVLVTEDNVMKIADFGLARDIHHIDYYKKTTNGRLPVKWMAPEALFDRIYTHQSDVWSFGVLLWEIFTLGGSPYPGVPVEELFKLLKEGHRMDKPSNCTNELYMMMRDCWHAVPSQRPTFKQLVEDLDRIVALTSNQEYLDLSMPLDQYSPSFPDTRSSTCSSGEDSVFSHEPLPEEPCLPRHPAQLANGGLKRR
Sequence of Serine/threonine-protein kinase Sgk3 (Homo sapiens) (Q96BR1 whole entry): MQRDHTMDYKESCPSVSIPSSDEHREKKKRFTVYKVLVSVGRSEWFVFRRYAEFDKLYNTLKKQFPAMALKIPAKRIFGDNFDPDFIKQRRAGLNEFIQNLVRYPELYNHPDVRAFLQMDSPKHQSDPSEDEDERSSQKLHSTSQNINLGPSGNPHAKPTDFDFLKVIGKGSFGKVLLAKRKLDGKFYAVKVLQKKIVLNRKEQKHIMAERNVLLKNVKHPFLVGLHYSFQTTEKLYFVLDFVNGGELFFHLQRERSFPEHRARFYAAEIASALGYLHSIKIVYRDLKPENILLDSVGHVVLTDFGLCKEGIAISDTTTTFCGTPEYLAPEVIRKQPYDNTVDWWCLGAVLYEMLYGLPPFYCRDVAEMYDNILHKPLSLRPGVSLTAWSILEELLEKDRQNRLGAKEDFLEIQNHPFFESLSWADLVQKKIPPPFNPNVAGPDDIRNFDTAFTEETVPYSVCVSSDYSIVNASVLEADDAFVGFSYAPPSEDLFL
Sequence of Serine/threonine-protein kinase OSR1 (Homo sapiens) (O95747 2-527 limits assumed): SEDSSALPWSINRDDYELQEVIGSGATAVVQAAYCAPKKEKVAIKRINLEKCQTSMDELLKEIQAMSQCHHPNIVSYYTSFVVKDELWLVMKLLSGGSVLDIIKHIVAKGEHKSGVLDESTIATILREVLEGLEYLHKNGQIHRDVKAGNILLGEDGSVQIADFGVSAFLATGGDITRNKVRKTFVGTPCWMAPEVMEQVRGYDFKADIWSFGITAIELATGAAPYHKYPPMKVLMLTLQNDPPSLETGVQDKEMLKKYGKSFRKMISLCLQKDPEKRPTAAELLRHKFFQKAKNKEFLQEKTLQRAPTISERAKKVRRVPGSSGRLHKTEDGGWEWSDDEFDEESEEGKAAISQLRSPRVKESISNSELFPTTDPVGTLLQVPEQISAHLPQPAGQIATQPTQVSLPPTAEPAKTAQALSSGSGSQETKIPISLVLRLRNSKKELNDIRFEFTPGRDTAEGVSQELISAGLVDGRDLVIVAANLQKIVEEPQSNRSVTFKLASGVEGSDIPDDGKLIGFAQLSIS
Sequence of Serine/threonine-protein kinase Nek5 (Homo sapiens) (Q6P3R8 whole entry): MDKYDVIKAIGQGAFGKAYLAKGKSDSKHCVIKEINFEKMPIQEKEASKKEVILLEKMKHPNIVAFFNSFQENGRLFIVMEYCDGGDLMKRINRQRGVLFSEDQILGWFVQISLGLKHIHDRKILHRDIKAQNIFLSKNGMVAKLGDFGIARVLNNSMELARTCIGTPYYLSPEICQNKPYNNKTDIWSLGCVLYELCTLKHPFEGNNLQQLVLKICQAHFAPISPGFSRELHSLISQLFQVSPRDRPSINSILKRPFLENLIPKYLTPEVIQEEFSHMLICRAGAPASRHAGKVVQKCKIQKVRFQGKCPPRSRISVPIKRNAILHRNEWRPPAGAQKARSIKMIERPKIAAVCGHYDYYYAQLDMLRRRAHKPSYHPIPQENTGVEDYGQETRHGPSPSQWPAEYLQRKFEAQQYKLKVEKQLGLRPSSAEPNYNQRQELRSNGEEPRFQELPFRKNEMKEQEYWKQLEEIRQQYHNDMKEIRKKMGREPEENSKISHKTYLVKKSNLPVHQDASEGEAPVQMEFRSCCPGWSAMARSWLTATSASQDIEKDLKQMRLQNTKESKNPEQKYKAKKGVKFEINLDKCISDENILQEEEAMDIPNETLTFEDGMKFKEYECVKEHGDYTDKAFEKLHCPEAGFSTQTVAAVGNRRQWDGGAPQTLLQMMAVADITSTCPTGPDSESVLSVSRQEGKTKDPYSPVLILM

CN1C(=O)c2sccc2N(C)c2nc(Nc3ccc(S(N)(=O)=O)cc3)ncc21
Activity [1]: 100%
Activity [2]: 94%
Activity [3]: 97%
Kd [4]: 100 nM
Activity (HepG2 [5]): 0.96%
Activity (HepG2 [6]): 5.12%
Activity [7]: 79%
Activity [8]: 96%
Activity [9]: 35%
Activity (Mus musculus [10]): Active
Activity [11]: 95%
Activity [12]: 100%
Activity [13]: 100%
Activity [14]: 100%
Activity [15]: 48%
Activity [16]: 90%
Activity [17]: 96%
inhibition (Mus musculus [18]): Active
inhibition (Mus musculus [19]): Active
Activity [20]: 87%
Activity [21]: 88%
Activity [22]: 69%
Activity [23]: 100%
Activity [24]: 97%
Activity [25]: 81%
Activity [26]: 100%
inhibition (RAW264.7): Active
